Here are results for 22 compounds from ChEMBL document CHEMBL1914331, “N-O chemistry for antibiotics: discovery of N-alkyl-N-(pyridin-2-yl)hydroxylamine scaffolds as selective antibacterial agents using nitroso Diels-Alder and ene chemistry” (J Med Chem, 2011).

Converted amounts (≈) assume the structure as drawn.

The test system of series [1] is Enterococcus faecalis. Put plainly: Antimicrobial activity against Enterococcus faecalis ATCC 49532 assessed after 18 hrs by broth microdilution method. Conditions: ATCC 49532, 18 h. In kind it is functional. The essentials: (§1)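 CLSI broth microdilution in cation-adjusted MHII broth. 20 mM DMSO stocks were diluted to 512 µM, then serially 2-fold, giving final 128–0.0625 µM with 5×10⁵ CFU/mL inoculum. Incubated 18 h at 37 °C. MIC90 was the lowest concentration giving 90% inhibition by visual turbidity versus DMSO wells. Run in triplicate.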

Series [2] relates to Micrococcus luteus. Put plainly: Antimicrobial activity against Micrococcus luteus ATCC 10240 after 24 hrs by Kirby-Bauer agar diffusion assay. In kind it is functional. The essentials:
(§2)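 Modified Kirby-Bauer well diffusion. Overnight LB cultures (18–24 h) were standardized in 0.9% saline to 0.5 McFarland and mixed into melted MHII agar at 47–50 °C, giving ~5×10³ CFU/mL. 9 mm wells received 50 µL of 2.0 mM compound in 10:1 MeOH:DMSO. Plates were incubated 24 h at 37 °C, then growth-inhibition zone diameter was measured (mm) by caliper.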
Background: In agar diffusion tests the substance spreads into inoculated agar from a disc or well.

Series [3] deals with Enterococcus faecalis. Briefly: Antimicrobial activity against Enterococcus faecalis ATCC 49532 after 24 hrs by Kirby-Bauer agar diffusion assay. In kind it is functional. The method in brief:
as §2

For a further series, the system named is MCF7. Put plainly: Cytotoxicity against human MCF7 cells. In kind it is cell-based.
Another series concerns PC-3. Briefly: Cytotoxicity against human PC3 cells. In kind it is cell-based.
The subject of series [4] is Staphylococcus aureus. Put plainly: Antimicrobial activity against Staphylococcus aureus SG511 after 24 hrs by Kirby-Bauer agar diffusion assay. In kind it is functional. The method in brief:
as §2

The subject of the next series is HeLa. Briefly: Cytotoxicity against human HeLa cells. In kind it is cell-based.
For series [5], the system named is Micrococcus luteus. Briefly: Antimicrobial activity against Micrococcus luteus ATCC 10240 assessed after 18 hrs by broth microdilution method. In kind it is functional. Conditions: ATCC 10240, 18 h. The essentials:
as §1
(In general: Dilution methods test growth across graded concentrations, often in twofold steps.)

The test system of series [6] is Staphylococcus aureus. Put plainly: Antimicrobial activity against Staphylococcus aureus SG511 assessed after 18 hrs by broth microdilution method. Conditions: SG511, 18 h. In kind it is functional. The essentials: as §1

For orientation: MIC90 means the lowest concentration that inhibits either 90% of growth or 90% of the strains tested, depending on the study. In the case of `C=C(C)C(C)(C)N(O)c1ccccn1`, the MIC90 in the series with Enterococcus faecalis [1] is over 128 µM; in the series with Micrococcus luteus [5], 4 µM (≈ 0.769 µg/mL); against Staphylococcus aureus [6], 128 µM (≈ 24.6 µg/mL). Also, the figures for the “diameter of the inhibition zone (DIZ)” value in the series on Micrococcus luteus [2], in the series with Enterococcus faecalis [3] and with Staphylococcus aureus [4] were 33 mm, 18 mm and 15 mm, respectively. Further, the Activity result in the series with MCF7, with PC-3 and in the series with HeLa was “Non-toxic” throughout.

As to `C=C(CN(O)c1ccccn1)c1ccccc1`, the MIC90 against Enterococcus faecalis [1] was over 128 µM; against Micrococcus luteus [5], 64 µM (≈ 14.5 µg/mL); with Staphylococcus aureus [6], 32 µM (≈ 7.24 µg/mL). In addition, the “diameter of the inhibition zone (DIZ)” value in the series with Micrococcus luteus [2] is given as 20 mm; in the series with Enterococcus faecalis [3], 18 mm; with Staphylococcus aureus [4], 19 mm. In addition, the Activity result with MCF7, with PC-3 and in the series with HeLa was “Non-toxic” each time.

Turning to `COc1ccc(CON(Cc2ccccc2)c2ccccn2)cc1`, the MIC90 in the series with Enterococcus faecalis [1], in the series with Micrococcus luteus [5] and in the series with Staphylococcus aureus [6] was over 128 µM each time. Further, the “diameter of the inhibition zone (DIZ)” value with Micrococcus luteus [2], in the series with Enterococcus faecalis [3] and in the series on Staphylococcus aureus [4] was 0 mm each time. The Activity result in the series with MCF7, in the series on PC-3 and in the series with HeLa was “Non-toxic” in each case.

Consider `CN(O)c1ccccn1`, for which the MIC90 with Enterococcus faecalis [1] was over 128 µM; in the series on Micrococcus luteus [5], at least 128 µM; against Staphylococcus aureus [6] it was over 128 µM. In addition, the “diameter of the inhibition zone (DIZ)” value in the series on Micrococcus luteus [2] came to 18 mm; in the series on Enterococcus faecalis [3], 0 mm; with Staphylococcus aureus [4], 0 mm. Also, the Activity entry with MCF7, in the series on PC-3 and in the series on HeLa was “Non-toxic” in each case.

With `CCCN(O)c1ccccn1`, the MIC90 in the series with Enterococcus faecalis [1], against Micrococcus luteus [5] and against Staphylococcus aureus [6] was over 128 µM each time. The “diameter of the inhibition zone (DIZ)” value in the series on Micrococcus luteus [2] is given as 13 mm; in the series on Enterococcus faecalis [3], 0 mm; in the series on Staphylococcus aureus [4], 0 mm. In addition, the Activity entry in the series with MCF7, with PC-3 and in the series with HeLa was “Non-toxic” in each case.

Turning to `CCCCCCN(O)c1ccccn1`, the MIC90 was over 128 µM against Enterococcus faecalis [1], 128 µM (≈ 24.9 µg/mL) against Micrococcus luteus [5] and over 128 µM in the series on Staphylococcus aureus [6]. Further, the “diameter of the inhibition zone (DIZ)” value in the series with Micrococcus luteus [2] amounted to 15 mm; in the series with Enterococcus faecalis [3], 16 mm; in the series on Staphylococcus aureus [4], 17 mm. Besides, the Activity entry in the series on MCF7, in the series on PC-3 and with HeLa was “Non-toxic” throughout.

As to `ON(Cc1ccccc1)c1ccccn1`, the MIC90 in the series with Enterococcus faecalis [1] is over 128 µM; with Micrococcus luteus [5], 64 µM (≈ 12.8 µg/mL); in the series on Staphylococcus aureus [6], 128 µM (≈ 25.6 µg/mL). Further, the “diameter of the inhibition zone (DIZ)” value amounted to 24 mm in the series with Micrococcus luteus [2], 20 mm in the series on Enterococcus faecalis [3] and 18 mm with Staphylococcus aureus [4]. Besides, the Activity result in the series on MCF7, in the series on PC-3 and in the series with HeLa was “Non-toxic” throughout.

Turning to `ON(CCc1ccccc1)c1ccccn1`, the MIC90 against Enterococcus faecalis [1] was over 128 µM; in the series on Micrococcus luteus [5], 128 µM (≈ 27.4 µg/mL); against Staphylococcus aureus [6], over 128 µM. The “diameter of the inhibition zone (DIZ)” value in the series with Micrococcus luteus [2] is given as 16 mm; in the series with Enterococcus faecalis [3], 15 mm; with Staphylococcus aureus [4] it was 0 mm. For the same compound, the Activity entry in the series with MCF7, with PC-3 and in the series on HeLa was “Non-toxic” throughout.

For the compound `C=CCN(O)c1ccccn1`, the MIC90 in the series with Enterococcus faecalis [1], in the series with Micrococcus luteus [5] and in the series on Staphylococcus aureus [6] was over 128 µM each time. Besides, the “diameter of the inhibition zone (DIZ)” value turned out to be 14 mm in the series on Micrococcus luteus [2], 12 mm in the series with Enterococcus faecalis [3] and 0 mm in the series with Staphylococcus aureus [4]. For the same compound, the Activity entry in the series on MCF7, with PC-3 and in the series with HeLa was “Non-toxic” throughout.

For the compound `ON(Cc1cccc(Oc2ccccc2)c1)c1ccccn1`, the MIC90 against Enterococcus faecalis [1], in the series with Micrococcus luteus [5] and against Staphylococcus aureus [6] was over 128 µM each time. Moreover, the “diameter of the inhibition zone (DIZ)” value in the series with Micrococcus luteus [2] came out at 12 mm; in the series on Enterococcus faecalis [3], 0 mm; in the series on Staphylococcus aureus [4], 13 mm. The Activity entry in the series on MCF7, in the series on PC-3 and in the series with HeLa was “Non-toxic” each time.

On to `ON(Cc1ccc(C(F)(F)F)cc1)c1ccccn1`, for which the MIC90 in the series on Enterococcus faecalis [1] is over 128 µM; against Micrococcus luteus [5], 128 µM (≈ 34.3 µg/mL); against Staphylococcus aureus [6], over 128 µM. Further, the “diameter of the inhibition zone (DIZ)” value worked out at 16 mm with Micrococcus luteus [2], 15 mm with Enterococcus faecalis [3] and 15 mm in the series with Staphylococcus aureus [4]. The Activity entry in the series with MCF7, with PC-3 and with HeLa was “Non-toxic” each time.

In the case of `ON(Cc1ccc(OC(F)(F)F)cc1)c1ccccn1`, the MIC90 in the series on Enterococcus faecalis [1] is over 128 µM; in the series on Micrococcus luteus [5], 128 µM (≈ 36.4 µg/mL); in the series with Staphylococcus aureus [6], over 128 µM. Moreover, the “diameter of the inhibition zone (DIZ)” value amounted to 17 mm with Micrococcus luteus [2], 15 mm in the series on Enterococcus faecalis [3] and 14 mm in the series on Staphylococcus aureus [4]. For the same compound, the Activity entry in the series with MCF7, in the series on PC-3 and with HeLa was “Non-toxic” throughout.

As for `CC(=O)ON(Cc1ccccc1)c1ccccn1`, the MIC90 in the series with Enterococcus faecalis [1] is over 128 µM; with Micrococcus luteus [5], 128 µM (≈ 31 µg/mL); in the series on Staphylococcus aureus [6], over 128 µM. The “diameter of the inhibition zone (DIZ)” value in the series on Micrococcus luteus [2] is listed as 20 mm; in the series with Enterococcus faecalis [3] it was 11 mm; in the series on Staphylococcus aureus [4] it was 12 mm. The Activity entry in the series on MCF7, in the series on PC-3 and with HeLa was “Non-toxic” in each case.

Regarding `ON(Cc1ccccc1)c1cccnc1`, the MIC90 in the series on Enterococcus faecalis [1] was over 128 µM; in the series on Micrococcus luteus [5], at least 128 µM; against Staphylococcus aureus [6], over 128 µM. The figures for the “diameter of the inhibition zone (DIZ)” value in the series with Micrococcus luteus [2], with Enterococcus faecalis [3] and with Staphylococcus aureus [4] were 15 mm, 0 mm and 16 mm, respectively. In addition, the Activity result in the series with MCF7, in the series on PC-3 and with HeLa was “Non-toxic” each time.

As to `ON(Cc1ccccc1)Cc1ccccn1`, the MIC90 with Enterococcus faecalis [1], against Micrococcus luteus [5] and in the series on Staphylococcus aureus [6] was over 128 µM throughout. For the same compound, the “diameter of the inhibition zone (DIZ)” value in the series on Micrococcus luteus [2], in the series with Enterococcus faecalis [3] and in the series on Staphylococcus aureus [4] was 0 mm throughout. The Activity entry in the series with MCF7, with PC-3 and with HeLa was “Non-toxic” in each case.

`c1ccc(CNc2ccccn2)cc1`: the MIC90 with Enterococcus faecalis [1], against Micrococcus luteus [5] and against Staphylococcus aureus [6] was over 128 µM throughout. Further, the “diameter of the inhibition zone (DIZ)” value in the series with Micrococcus luteus [2], in the series on Enterococcus faecalis [3] and with Staphylococcus aureus [4] was 0 mm each time. Besides, the Activity result in the series with MCF7, with PC-3 and in the series on HeLa was “Non-toxic” each time.

In the case of `CO[C@H]1C=CCC[C@@H]1N(O)c1ccc(Br)cn1` (racemic), the MIC90 against Enterococcus faecalis [1] is over 128 µM; with Micrococcus luteus [5], 4 µM (≈ 1.2 µg/mL); against Staphylococcus aureus [6] it was at least 128 µM. The figures for the “diameter of the inhibition zone (DIZ)” value with Micrococcus luteus [2], in the series with Enterococcus faecalis [3] and with Staphylococcus aureus [4] were 34 mm, 20 mm and 18 mm, respectively. Moreover, the Activity entry with MCF7, in the series with PC-3 and in the series on HeLa was “Non-toxic” in each case.

For `CC(C)O[C@@H]1C=C[C@@H](N(O)c2ccc(Br)cn2)CC1` (relative stereo), the “diameter of the inhibition zone (DIZ)” value with Micrococcus luteus [2] is on record as over 14 mm. The Activity entry in the series on MCF7, with PC-3 and in the series with HeLa was “Non-toxic” throughout.

For `Cc1cccc(N(O)[C@@H]2C=C[C@@H](OC(C)(C)C)C2)n1` (relative stereo), the “diameter of the inhibition zone (DIZ)” value in the series on Micrococcus luteus [2] was over 14 mm. For the same compound, the Activity entry in the series with MCF7, in the series on PC-3 and with HeLa was “Non-toxic” throughout.

`ON(c1ccc(Br)cn1)[C@@H]1CCC=C[C@H]1OCc1ccccc1` (relative stereo): in the series on Micrococcus luteus [2], the “diameter of the inhibition zone (DIZ)” value is reported as over 14 mm. Further, the Activity entry in the series with MCF7, in the series with PC-3 and in the series with HeLa was “Non-toxic” in each case.

Take `O=C(NO)c1ccccc1` [BENZOHYDROXAMATE]: the “diameter of the inhibition zone (DIZ)” value in the series with Micrococcus luteus [2] is “<=14 mm”. The Activity entry in the series with MCF7, in the series with PC-3 and in the series on HeLa was “Non-toxic” in each case.

Take `O=C(Cc1ccccc1)NO` [PHENYLACETOHYDROXAMIC ACID]: in the series with Micrococcus luteus [2], the “diameter of the inhibition zone (DIZ)” value is “<=14 mm”. For the same compound, the Activity result with MCF7, in the series with PC-3 and in the series with HeLa was “Non-toxic” each time.
